Measurements as given in ChEMBL document CHEMBL3860041, “Synthesis, biological evaluation and molecular modeling study of some new methoxylated 2-benzylthio-quinazoline-4(3H)-ones as nonclassical antifolates” (Bioorg Med Chem Lett, 2016).

Assays:
Assay type in all cases: functional
[1] = Growth inhibition of human SN12C cells at 10 uM after 48 hrs by SRB assay relative to control; conditions: read-out: GI
In short: (§1)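 Primary screen across the full NCI 60 human tumour cell line panel, which covers nine tumour subpanels. A single dose of 10 μM was applied to each line, and growth was recorded for each cell line.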

[2] = Growth inhibition of human T47D cells at 10 uM after 48 hrs by SRB assay relative to control; conditions: read-out: GI; in short: as §1
[3] = Growth inhibition of human SF539 cells at 10 uM after 48 hrs by SRB assay relative to control; conditions: SF-539, 48 h, read-out: GI
In short: (§2)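 NCI 60-cell-line panel, nine tumor subpanels; compounds tested at a single dose of 10 μM in the primary screen.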

[4] = Growth inhibition of human HCT15 cells at 10 uM after 48 hrs by SRB assay relative to control; conditions: HCT-15, 48 h, read-out: GI; in short: as §2
[5] = Growth inhibition of human NCI-H460 cells at 10 uM after 48 hrs by SRB assay relative to control; conditions: NCI-H460, 48 h, read-out: GI; in short: as §2
[6] = Growth inhibition of human MOLT4 cells at 10 uM after 48 hrs by SRB assay relative to control; conditions: MOLT-4, 48 h, read-out: GI; in short: as §2
[7] = Growth inhibition of human UO31 cells at 10 uM after 48 hrs by SRB assay relative to control; conditions: UO-31, 48 h, read-out: GI; in short: as §1
[8] = Growth inhibition of human K562 cells at 10 uM after 48 hrs by SRB assay relative to control; conditions: K562, 48 h, read-out: GI; in short: as §2
[9] = Growth inhibition of human SK-MEL-28 cells at 10 uM after 48 hrs by SRB assay relative to control; conditions: SK-MEL-28, 48 h, read-out: GI; in short: as §1
[10] = Growth inhibition of human MDA-MB-435 cells at 10 uM after 48 hrs by SRB assay relative to control; conditions: MDA-MB-435, 48 h, read-out: GI; in short: as §2
[11] = Growth inhibition of human RPMI8226 cells at 10 uM after 48 hrs by SRB assay relative to control; conditions: RPMI-8226, 48 h, read-out: GI; in short: as §2
[12] = Growth inhibition of human IGROV1 cells at 10 uM after 48 hrs by SRB assay relative to control; conditions: IGROV-1, 48 h, read-out: GI; in short: as §2
[13] = Growth inhibition of human 786-0 cells at 10 uM after 48 hrs by SRB assay relative to control; conditions: 786-0, 48 h, read-out: GI; in short: as §2
[14] = Growth inhibition of human ACHN cells at 10 uM after 48 hrs by SRB assay relative to control; conditions: read-out: GI; in short: as §2
[15] = Growth inhibition of human SK-MEL-2 cells at 10 uM after 48 hrs by SRB assay relative to control; conditions: SK-MEL-2, 48 h, read-out: GI; in short: as §1
[16] = Growth inhibition of human U251 cells at 10 uM after 48 hrs by SRB assay relative to control; conditions: U-251, 48 h, read-out: GI; in short: as §1
[17] = Growth inhibition of human A549 cells at 10 uM after 48 hrs by SRB assay relative to control; conditions: A549, 48 h, read-out: GI; in short: as §2
[18] = Growth inhibition of human MALME-3M cells at 10 uM after 48 hrs by SRB assay relative to control; conditions: read-out: GI; in short: as §2
[19] = Growth inhibition of human HCT116 cells at 10 uM after 48 hrs by SRB assay relative to control; conditions: HCT-116, 48 h, read-out: GI; in short: as §2
[20] = Growth inhibition of human OVCAR8 cells at 10 uM after 48 hrs by SRB assay relative to control; conditions: OVCAR-8, 48 h, read-out: GI; in short: as §2
[21] = Growth inhibition of human HT-29 cells at 10 uM after 48 hrs by SRB assay relative to control; conditions: HT-29, 48 h, read-out: GI; in short: as §2
[22] = Growth inhibition of human OVCAR5 cells at 10 uM after 48 hrs by SRB assay relative to control; conditions: OVCAR-5, 48 h, read-out: GI; in short: as §2
[23] = Growth inhibition of human LOXIMVI cells at 10 uM after 48 hrs by SRB assay relative to control; conditions: LOX IMVI, read-out: GI; in short: as §2
[24] = Growth inhibition of human COLO205 cells at 10 uM after 48 hrs by SRB assay relative to control; conditions: COLO 205, 48 h, read-out: GI; in short: as §2
[25] = Growth inhibition of human HCC2998 cells at 10 uM after 48 hrs by SRB assay relative to control; conditions: HCC 2998, 48 h, read-out: GI; in short: as §2
[26] = Growth inhibition of human OVCAR4 cells at 10 uM after 48 hrs by SRB assay relative to control; conditions: OVCAR-4, 48 h, read-out: GI; in short: as §2
[27] = Growth inhibition of human UACC62 cells at 10 uM after 48 hrs by SRB assay relative to control; conditions: UACC-62, 48 h, read-out: GI; in short: as §1
[28] = Growth inhibition of human SK-MEL-5 cells at 10 uM after 48 hrs by SRB assay relative to control; conditions: SK-MEL-5, 48 h, read-out: GI; in short: as §1
[29] = Growth inhibition of human Hs 578T cells at 10 uM after 48 hrs by SRB assay relative to control; conditions: read-out: GI; in short: as §2
[30] = Growth inhibition of human NCI-322M cells at 10 uM after 48 hrs by SRB assay relative to control; conditions: read-out: GI; in short: as §2

COc1ccc(-n2c(SCc3cc(OC)c(OC)c(OC)c3)nc3ccc(Cl)cc3c2=O)cc1 showed an inhibition of growth at 10 µM [1] of 18.3%, an inhibition of growth at 10 µM [2] of 23.9% and an inhibition of growth at 10 µM [3] of 12.7%. The inhibition of growth at 10 µM [4] was 19.3%, the inhibition of growth at 10 µM [5] was 10.3% and the inhibition of growth at 10 µM [6] was 27.6%. For the same compound, the inhibition of growth at 10 µM [7] was 52.1%, the inhibition of growth at 10 µM [8] was 28.6% and the inhibition of growth at 10 µM [9] was less than 10%. For the same compound, the inhibition of growth at 10 µM [10] was 12.4%, the inhibition of growth at 10 µM [11] was 33.8% and the inhibition of growth at 10 µM [12] was 16.3%. It also gave an inhibition of growth at 10 µM [13] of less than 10%, an inhibition of growth at 10 µM [14] of 16.4% and an inhibition of growth at 10 µM [15] of less than 10%. For the same compound, the inhibition of growth at 10 µM [16] was less than 10%, the inhibition of growth at 10 µM [17] was 20.2% and the inhibition of growth at 10 µM [18] was less than 10%. The inhibition of growth at 10 µM [19] was 33.3%, the inhibition of growth at 10 µM [20] was 13.7% and the inhibition of growth at 10 µM [21] was 17%. For the same compound, the inhibition of growth at 10 µM [22] was 10.5%, the inhibition of growth at 10 µM [23] was 18% and the inhibition of growth at 10 µM [24] was less than 10%. It also gave an inhibition of growth at 10 µM [25] of less than 10%, an inhibition of growth at 10 µM [26] of 28.3% and an inhibition of growth at 10 µM [27] of 33.9%. The inhibition of growth at 10 µM [28] was 15.1%, the inhibition of growth at 10 µM [29] was 13.9% and the inhibition of growth at 10 µM [30] was less than 10%.
With COc1cc(CSc2nc3ccc(Cl)cc3c(=O)n2-c2ccccc2)cc(OC)c1OC the inhibition of growth at 10 µM [1] was 24%, the inhibition of growth at 10 µM [2] was 29.1% and the inhibition of growth at 10 µM [3] was 21.1%. The inhibition of growth at 10 µM [4] was 47.5%, the inhibition of growth at 10 µM [5] was less than 10% and the inhibition of growth at 10 µM [6] was 30.3%. For the same compound, the inhibition of growth at 10 µM [7] was 52.2%, the inhibition of growth at 10 µM [8] was 61.8% and the inhibition of growth at 10 µM [9] was less than 10%. The inhibition of growth at 10 µM [10] was 75.6%, the inhibition of growth at 10 µM [11] was less than 10% and the inhibition of growth at 10 µM [12] was 27.5%. For the same compound, the inhibition of growth at 10 µM [13] was 10.7%, the inhibition of growth at 10 µM [14] was 21.1% and the inhibition of growth at 10 µM [15] was 22.5%. It also gave an inhibition of growth at 10 µM [16] of 11.4%, an inhibition of growth at 10 µM [17] of 26.1% and an inhibition of growth at 10 µM [18] of 23.5%. It also gave an inhibition of growth at 10 µM [19] of 38.2%, an inhibition of growth at 10 µM [20] of 15.7% and an inhibition of growth at 10 µM [21] of 33%. It also gave an inhibition of growth at 10 µM [22] of 15.4%, an inhibition of growth at 10 µM [23] of 20.7% and an inhibition of growth at 10 µM [24] of 15.5%. It also gave an inhibition of growth at 10 µM [25] of 20%, an inhibition of growth at 10 µM [26] of 18.3% and an inhibition of growth at 10 µM [27] of 35.9%. For the same compound, the inhibition of growth at 10 µM [28] was 18.8%, the inhibition of growth at 10 µM [29] was less than 10% and the inhibition of growth at 10 µM [30] was 14.3%.
In the case of COc1ccc(CSc2nc3cc(OC)c(OC)cc3c(=O)n2-c2ccc(OC)cc2OC)cc1, the inhibition of growth at 10 µM [1] is reported as less than 10%, the inhibition of growth at 10 µM [2] is reported as 24.4% and the inhibition of growth at 10 µM [3] is reported as less than 10%. The inhibition of growth at 10 µM [4] was 19.4%, the inhibition of growth at 10 µM [5] was less than 10% and the inhibition of growth at 10 µM [6] was 20.6%. For the same compound, the inhibition of growth at 10 µM [7] was 44.6%, the inhibition of growth at 10 µM [8] was 12.9% and the inhibition of growth at 10 µM [9] was less than 10%. It also gave an inhibition of growth at 10 µM [10] of 38%, an inhibition of growth at 10 µM [11] of 36.3% and an inhibition of growth at 10 µM [12] of 14%. For the same compound, the inhibition of growth at 10 µM [13] was less than 10%, the inhibition of growth at 10 µM [14] was less than 10% and the inhibition of growth at 10 µM [15] was less than 10%. The inhibition of growth at 10 µM [16] was less than 10%, the inhibition of growth at 10 µM [17] was 19.2% and the inhibition of growth at 10 µM [18] was 17.4%. The inhibition of growth at 10 µM [19] was 37.2%, the inhibition of growth at 10 µM [20] was 10.8% and the inhibition of growth at 10 µM [21] was 12%. It also gave an inhibition of growth at 10 µM [22] of less than 10%, an inhibition of growth at 10 µM [23] of 16.6% and an inhibition of growth at 10 µM [24] of less than 10%. The inhibition of growth at 10 µM [25] was less than 10%, the inhibition of growth at 10 µM [26] was 16.8% and the inhibition of growth at 10 µM [27] was 19.8%. For the same compound, the inhibition of growth at 10 µM [28] was 19.5%, the inhibition of growth at 10 µM [29] was 13.3% and the inhibition of growth at 10 µM [30] was 19.4%.
